Experimental data reported in ChEMBL document CHEMBL3351398, “Discovery of a Potent and Selective DGAT1 Inhibitor with a Piperidinyl-oxy-cyclohexanecarboxylic Acid Moiety” (ACS Med Chem Lett, 2014).

What was measured:
[1] = tested on: Mus musculus; assay: Inhibition of plasma triglyceride accumulation in mouse at 10 mg/kg, po dosed 2 hrs before lipid challenge and measured at 18 hrs by lipid tolerance test; assay type: functional
In short: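 Mouse lipid tolerance test measuring plasma triglyceride excursion. Dosing was 10 mpk oral, with triglyceride reduction read at 18 h.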

[2] = Drug level in small intestine of C57BL/6 mouse at 10 mg/kg, po after 24 hrs; assay type: ADME, organism-based; parameters: dose 10 mg/kg, route oral; settings: read-out: Drug uptake
In short: (§1)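 Tissue distribution in C57BL/6 mice. A single oral dose of 10 mg/kg was given as a solution in EtOH/PEG400/water (10:50:40). Parent and its cis isomer were both measured, in μM, in plasma, liver, small intestine, adipose fat and skin at 3 h and 24 h.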

[3] = tested on: Salmonella typhimurium; assay: Induction of mutagenicity in Salmonella typhimurium TA100 assessed as increase in number of revertants in absence of metabolic activation; assay type: toxicity, organism-based; settings: salmonella enterica subsp. enterica serovar typhimurium
In short: (§2)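 Microbial reverse-mutation (Ames) test in strains TA1535, TA98 and TA100, with and without metabolic activation. The concentration range was 30 to 5000 μg/plate. A positive call required a 2-fold or greater increase in revertants relative to the solvent control.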

[4] = tested on: Intestine; assay: Drug level in small intestine of C57BL/6 mouse assessed as cis-4-((1-(5-(5-(trifluoromethyl)-1H-benzo[d]imidazol-2-yl)pyridin-2-yl)piperidin-4-yl)oxy)cyclohexanecarboxylic acid level at 10 mg/kg, po after 24 hrs; assay type: ADME, organism-based; parameters: dose 10 mg/kg, route oral; settings: in vivo, read-out: Drug uptake; in short: as §1
[5] = tested on: Liver; assay: Drug level in liver of C57BL/6 mouse assessed as cis-4-((1-(5-(5-(trifluoromethyl)-1H-benzo[d]imidazol-2-yl)pyridin-2-yl)piperidin-4-yl)oxy)cyclohexanecarboxylic acid level at 10 mg/kg, po after 3 hrs; assay type: ADME, organism-based; parameters: dose 10 mg/kg, route oral; settings: in vivo, read-out: Drug uptake; in short: as §1
[6] = Half life in Sprague-Dawley rat at 1 mg/kg, iv or 2 mg/kg, po; assay type: ADME, organism-based; settings: in vivo
[7] = tested on: Liver; assay: Drug level in liver of C57BL/6 mouse assessed as cis-4-((1-(5-(5-(trifluoromethyl)-1H-benzo[d]imidazol-2-yl)pyridin-2-yl)piperidin-4-yl)oxy)cyclohexanecarboxylic acid level at 10 mg/kg, po after 24 hrs; assay type: ADME, organism-based; parameters: dose 10 mg/kg, route oral; settings: in vivo, read-out: Drug uptake; in short: as §1
[8] = tested on: Rattus norvegicus; assay: Inhibition of plasma triglyceride accumulation in Sprague-Dawley rat at 3 mg/kg, po dosed 2 hrs before lipid challenge and measured at 18 hrs by lipid tolerance test; assay type: functional
In short: (§3)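 Rat lipid tolerance test at oral doses of 1 and 3 mpk. Reduction of lipid excursion was normalized to a reference DGAT1 inhibitor given at 10 mpk, set as 100%. Plasma drug levels were the parent and its cis isomer combined, measured 4 h after oral dosing.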

[9] = Oral bioavailability in Beagle dog at 4 mg/kg; assay type: ADME, organism-based, Canis lupus familiaris; settings: in vivo
In short: (§4)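 Single-dose pharmacokinetics. Beagle dogs were dosed at 1 mg/kg iv as a solution in 30% captisol (pH 8) and at 4 mg/kg po in 0.5 methylcellulose.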

[10] = Clearance in Beagle dog at 1 mg/kg, iv or 4 mg/kg, po; assay type: ADME, organism-based, Canis lupus familiaris; settings: in vivo; in short: as §4
[11] = Drug level in adipose fat of C57BL/6 mouse assessed as cis-4-((1-(5-(5-(trifluoromethyl)-1H-benzo[d]imidazol-2-yl)pyridin-2-yl)piperidin-4-yl)oxy)cyclohexanecarboxylic acid level at 10 mg/kg, po after 24 hrs; assay type: ADME, organism-based, Adipose tissue; parameters: dose 10 mg/kg, route oral; settings: in vivo, read-out: Drug uptake; in short: as §1
[12] = tested on: Rattus norvegicus; assay: AUC in Sprague-Dawley rat assessed as cis-4-((1-(5-(5-(trifluoromethyl)-1H-benzo[d]imidazol-2-yl)pyridin-2-yl)piperidin-4-yl)oxy)cyclohexanecarboxylic acid rat at 2 mg/kg, po; assay type: ADME, organism-based, Plasma; parameters: dose 2 mg/kg, route oral; settings: in vivo
[13] = Drug level in skin of C57BL/6 mouse at 10 mg/kg, po after 3 hrs; assay type: ADME, organism-based, Zone of skin; parameters: dose 10 mg/kg, route oral; settings: read-out: Drug uptake; in short: as §1
[14] = tested on: Salmonella typhimurium; assay: Induction of mutagenicity in Salmonella typhimurium TA98 assessed as increase in number of revertants in absence of metabolic activation; assay type: toxicity, organism-based; settings: salmonella enterica subsp. enterica serovar typhimurium; in short: as §2
[15] = Drug level in plasma of C57BL/6 mouse at 10 mg/kg, po after 24 hrs; assay type: ADME, organism-based; parameters: dose 10 mg/kg, route oral; in short: as §1
[16] = molecular target: T1, Diacylglycerol O-acyltransferase 1 (Homo sapiens, UniProt O75907); assay: Inhibition of human DGAT1
T1 sequence (O75907 whole entry): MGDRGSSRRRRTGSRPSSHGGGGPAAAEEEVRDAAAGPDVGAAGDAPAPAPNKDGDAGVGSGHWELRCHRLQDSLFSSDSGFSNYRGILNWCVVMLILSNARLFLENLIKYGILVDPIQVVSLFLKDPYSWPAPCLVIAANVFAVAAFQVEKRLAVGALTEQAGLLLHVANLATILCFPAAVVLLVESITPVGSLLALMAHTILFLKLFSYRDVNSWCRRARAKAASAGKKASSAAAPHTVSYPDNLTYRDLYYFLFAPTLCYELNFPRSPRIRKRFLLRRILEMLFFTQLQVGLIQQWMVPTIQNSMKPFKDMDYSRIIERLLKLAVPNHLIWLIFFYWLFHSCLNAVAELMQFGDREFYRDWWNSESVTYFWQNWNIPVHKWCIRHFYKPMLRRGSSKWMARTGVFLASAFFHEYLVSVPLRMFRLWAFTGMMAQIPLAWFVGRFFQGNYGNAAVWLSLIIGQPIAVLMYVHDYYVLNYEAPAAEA

[17] = Drug level in plasma of C57BL/6 mouse at 10 mg/kg, po after 3 hrs; assay type: ADME, organism-based; parameters: dose 10 mg/kg, route oral; in short: as §1
[18] = Unbound fraction in human plasma; assay type: ADME, cell-free
[19] = Clearance in Sprague-Dawley rat at 1 mg/kg, iv or 2 mg/kg, po; assay type: ADME, organism-based; settings: in vivo
[20] = Volume of distribution at steady state in Beagle dog at 1 mg/kg, iv or 4 mg/kg, po; assay type: ADME, organism-based, Canis lupus familiaris; settings: in vivo, read-out: Vdss
In short: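 Beagle dogs were dosed 1 mg/kg iv as a solution in 30% captisol (pH 8) and 4 mg/kg po in methylcellulose. Pharmacokinetic parameters were derived from these dosings.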

[21] = Drug level in liver of C57BL/6 mouse at 10 mg/kg, po after 3 hrs; assay type: ADME, organism-based; parameters: dose 10 mg/kg, route oral; settings: read-out: Drug uptake; in short: as §1
[22] = AUC in Beagle dog at 4 mg/kg, po; assay type: ADME, organism-based, Canis lupus familiaris; parameters: dose 4 mg/kg, route oral; settings: plasma; in short: as §4
[23] = tested on: Zone of skin; assay: Drug level in skin of C57BL/6 mouse assessed as cis-4-((1-(5-(5-(trifluoromethyl)-1H-benzo[d]imidazol-2-yl)pyridin-2-yl)piperidin-4-yl)oxy)cyclohexanecarboxylic acid level at 10 mg/kg, po after 3 hrs; assay type: ADME, organism-based; parameters: dose 10 mg/kg, route oral; settings: in vivo, read-out: Drug uptake; in short: as §1
[24] = tested on: Canis familiaris; assay: AUC in Beagle dog assessed as cis-4-((1-(5-(5-(trifluoromethyl)-1H-benzo[d]imidazol-2-yl)pyridin-2-yl)piperidin-4-yl)oxy)cyclohexanecarboxylic acid at 4 mg/kg, po; assay type: ADME, organism-based, Canis lupus familiaris, Plasma; parameters: dose 4 mg/kg, route oral; settings: in vivo; in short: as §4
[25] = tested on: Intestine; assay: Drug level in small intestine of C57BL/6 mouse assessed as cis-4-((1-(5-(5-(trifluoromethyl)-1H-benzo[d]imidazol-2-yl)pyridin-2-yl)piperidin-4-yl)oxy)cyclohexanecarboxylic acid level at 10 mg/kg, po after 3 hrs; assay type: ADME, organism-based; parameters: dose 10 mg/kg, route oral; settings: in vivo, read-out: Drug uptake; in short: as §1
[26] = Plasma concentration in Sprague-Dawley rat at 1 mg/kg, po dosed 2 hrs before lipid challenge and measured at 4 hrs by lipid tolerance test; assay type: ADME, organism-based; parameters: dose 1 mg/kg, route oral; in short: as §3
[27] = Oral bioavailability in Sprague-Dawley rat at 2 mg/kg; assay type: ADME, organism-based; settings: in vivo
[28] = Drug level in small intestine of C57BL/6 mouse at 10 mg/kg, po after 3 hrs; assay type: ADME, organism-based; parameters: dose 10 mg/kg, route oral; settings: read-out: Drug uptake; in short: as §1
[29] = Unbound fraction in mouse plasma; assay type: ADME, cell-free

With `O=C(O)[C@H]1CC[C@H](OC2CCN(c3ccc(-c4nc5cc(C(F)(F)F)ccc5[nH]4)cn3)CC2)CC1` the inhibition in vivo at 10 mg/kg [1] was 89%, the concentration at 24 h [2] was 711 nM and the Activity [3] was “Non-toxic”. The concentration [4] was 76 nM, the concentration [5] was 6910 nM and the half-life [6] was 54.6 min. The concentration [7] was 672 nM, the inhibition in vivo at 3 mg/kg [8] was 80% and the bioavailability [9] was 126%. For the same compound, the clearance [10] was 88.9 mL/min/kg, the concentration [11] was under 10 nM and the AUC [12] was 0.97 µM·h. The concentration at 3 h [13] was 404 nM, the Activity [14] was “Non-toxic” and the concentration at 24 h [15] was under 10 nM. It also gave an IC50 [16] of 3.9 nM, a concentration at 3 h [17] of 324 nM and a fraction unbound [18] of 0.09. It also gave a clearance [19] of 5.82 mL/min/kg, a Vd [20] of 4.54 L/kg and a concentration at 3 h [21] of 21600 nM. The AUC [22] was 1.94 µM·h, the concentration [23] was 46 nM and the AUC [24] was 0.11 µM·h. It also gave a concentration [25] of 5030 nM, a concentration at 4 h [26] of 20 nM and a bioavailability [27] of 8%. It also gave a concentration at 3 h [28] of 36600 nM and a fraction unbound [29] of 0.078.
